Entries after “also recorded” stand apart in the source; their conditions may differ.
Columns and labels:
DKH346 = test: Inhibition of basal ATPase of monomeric DKH346; assay type: biochemical, Drosophila; conditions: 6.8 µM DKH346 (Fig. 3C)
Procedure, shortened: (§1)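 Heads were Drosophila kinesin residues 1–346 (for the artificial dimer, fused via a TSGG linker to the GCN4-p1 coiled coil) or 1–357. Basal ATPase was run at 25 °C in A25 buffer (pH 6.9) with […], 2 mM PEP and 0.25 mM NADH, coupled to PK/LDH, KCl as indicated. A340 was read, with turbidity correction where needed. Tail-peptide titrations were fit to the quadratic mutual-depletion equation.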

DKH412 [1] = test: Inhibition of mADP release; assay type: biochemical, Drosophila
K346SC = test: Inhibition of basal ATPase of artificial dimer K346SC; assay type: biochemical, Drosophila; conditions: read-out: Kd, inhibition of basal ATPase; 6 µM K346SC monomer (Fig. 3C)
Procedure, shortened: as §1

K357SC = test: Inhibition of artificial dimer K357SC; assay type: biochemical, Drosophila; conditions: not shown
DKH412 [2] = test: Inhibition of basal steady state ATPase of DKH412 head dimer; assay type: biochemical, Drosophila; conditions: no added KCl, 7 µM DKH412 monomer
DKH357 = test: Inhibition of basal ATPase of monomeric DKH357; assay type: biochemical, Drosophila; conditions: 13.3 µM DKH357
Procedure, shortened: as §1

[3] = Sedimentation of single constructs, 25 mM KCl; assay type: physicochemical; conditions: A25 buffer, 0.1 mM ATP, 4 °C
kinesin head domains = conditions: ref [6], cited from earlier work

In the case of “NF910-952: monomeric Drosophila kinesin tail peptide, residues 910-952, non-fusion version obtained by thrombin cleavage”, the “inhibition of monomeric DKH346 (in words)” value (DKH346) is reported as “only poorly inhibited”, the “maximum extent of inhibition of mADP release” value (DKH412 [1]; 50 mM KCl, 25 °C, pH 6.9, 0.2 µM DKH412) is reported as 75% and the “maximum inhibition of mADP release” value (DKH412 [1]; no added KCl, A25 buffer pH 6.9, 25 °C, 0.2 µM DKH412) is reported as “over 80%”. The Kd (K346SC) was 0.33 µM, the “stoichiometry of inhibition of K357SC” value (K357SC) was “half-site stoichiometry” and the “stoichiometry of inhibition of basal ATPase” value (DKH412 [2]) was 1 tail peptide per two head peptides. For the same molecule, the “inhibition of monomeric DKH357 (in words)” value (DKH357) was “only weakly inhibits; also recorded: not strongly inhibited”.

In the case of “DKH412: residues 1 to 412 of Drosophila kinesin with C-terminal HisTag; dimeric head construct”, the “s20,w, centrifuged alone” value [3] is reported as 5.2 S.

In the case of `Nc1ncnc2c1ncn2[C@@H]1O[C@H](COP(=O)(O)OP(=O)(O)O)[C@@H](O)[C@H]1O` [ADP], the “rate of release as ADP” value (kinesin head domains; basal) is listed as ~ 0.01 s^−1.

For `Nc1ncnc2c1ncn2[C@@H]1O[C@H](COP(=O)(O)OP(=O)(O)OP(=O)(O)O)[C@@H](O)[C@H]1O` [ATP], the Km (kinesin head domains; read-out: KM for ATP, basal ATPase, absence of MTs) is listed as ~2.5 nM and the “net ATP binding and hydrolysis rate” value (kinesin head domains) is listed as ≥ 4e+06 M⁻¹ s⁻¹.

Source: PMC3321547 (Biochemistry, 2009)
